This is an account of results in ChEMBL document CHEMBL2401709 (J Med Chem, 2013).

In one assay the test system is MCF7. Briefly: Cytotoxicity against human MCF7 cells assessed as growth inhibition after 72 hrs by calcein AM staining-based fluoroscence assay. Format: functional, cell-based. The conditions noted are these: MCF7, 72 h.
For another assay, the system named is HCT-116. Briefly: Cytotoxicity against human HCT116 cells assessed as growth inhibition after 72 hrs by calcein AM staining-based fluoroscence assay. Format: functional, cell-based. The conditions noted are these: HCT-116, 72 h.
In assay [1] the target is Cyclin-dependent kinase 2/cyclin E1 (Homo sapiens, UniProt P24941). Briefly: Inhibition of human recombinant CDK2/Cyclin E expressed in baculovirus infected sf9 cells using histone H1 as substrate.
In assay [2] the test system is G-361. Description: Cytotoxicity against human G361 cells assessed as growth inhibition after 72 hrs by calcein AM staining-based fluoroscence assay. Format: functional, cell-based. Conditions: G-361, 72 h.
The test system of a further assay is K562. Briefly: Cytotoxicity against human K562 cells assessed as growth inhibition after 72 hrs by calcein AM staining-based fluoroscence assay. The conditions noted are these: K562, 72 h. The class given is functional, cell-based.
Another assay concerns HOS. Description: Cytotoxicity against human HOS cells assessed as growth inhibition after 72 hrs by calcein AM staining-based fluoroscence assay. Format: functional, cell-based.
Another assay deals with HeLa. Description: Cytotoxicity against human HeLa cells assessed as growth inhibition after 72 hrs by calcein AM staining-based fluoroscence assay. The class given is functional, cell-based.
The next assay has as its target CDK2/CDK4 (Homo sapiens) (UniProt P11802+P24941). Briefly: Inhibition of CDK2/4-mediated retinoblastoma protein phosphorylation at ser780 in human G361 cells at 300 nM after 24 hrs by immunoblotting analysis. Format: cell-based. The conditions noted are these: G-361. Put shortly:
(§1)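 Treated G361 cells harvested into Laemmli sample buffer. Proteins resolved by SDS-PAGE and blotted to nitrocellulose. Membranes blocked, probed overnight with specific primary antibodies, then peroxidase-conjugated secondaries. ECL detection by CCD camera. Actin served as loading control.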
A general note: A western blot detects proteins with antibodies after separation by electrophoresis.

Assay [3] addresses Cyclin-dependent kinase 9 (Homo sapiens) (UniProt P50750). Briefly: Inhibition of CDK9-mediated RNA polymerase 2 phosphorylation at ser2 in human G361 cells at 300 nM after 24 hrs by immunoblotting analysis. The class given is cell-based. Conditions: G-361. The essentials:
as §1

For assay [4], the system named is G-361. Description: Induction of apoptosis in human G361 cells assessed as caspase 9 activation using Ac-DEHD-AMC as substrate at 300 nM after 24 hrs by fluorimetry assay. The class given is functional, cell-based. The conditions noted are these: in the assay text read “Ac-LEHD-AMC” for “Ac-DEHD-AMC”. The essentials: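 G361 lysates were made in CHAPS extraction buffer, pH 7.4, clarified at 10000g, and protein-equalized. They were incubated 24 h with 100 μM Ac-LEHD-AMC in 100 mM HEPES pH 7.5, 0.5 mM EDTA, 20% glycerol, 5 mM DTT. AMC fluorescence read at 355/460 nm (ex/em).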

For assay [5], the system named is G-361. Description: Induction of apoptosis in human G361 cells assessed as induction of PARP-1 clevage at 300 nM after 24 hrs by immunoblotting analysis. The class given is functional, cell-based. Put shortly:
as §1

Assay [6] relates to G-361. Briefly: Induction of apoptosis in human G361 cells assessed as decrease in Mcl-1 protein level at 300 nM after 24 hrs by immunoblotting analysis. The class given is functional, cell-based. Put shortly: as §1
The test system of assay [7] is G-361. Description: Induction of apoptosis in human G361 cells assessed as induction of caspase-7 clevage at 300 nM after 24 hrs by immunoblotting analysis. The class given is functional, cell-based. Put shortly:
as §1

In assay [8] the test system is G-361. Briefly: Induction of apoptosis in human G361 cells assessed as caspase 3/7 activation using Ac-DEVD-AMC as substrate at 300 nM after 24 hrs by fluorimetry assay. The class given is functional, cell-based.
The test system of assay [9] is G-361. Description: Induction of apoptosis in human G361 cells assessed as induction of caspase-9 clevage at 300 nM after 24 hrs by immunoblotting analysis. Format: functional, cell-based. Put shortly:
as §1

Assay [10] has as its system G-361. Briefly: Induction of apoptosis in human G361 cells assessed as induction of caspase-3 clevage at 300 nM after 24 hrs by immunoblotting analysis. The class given is functional, cell-based. The essentials:
as §1

Assay [11] relates to G-361. Briefly: Induction of apoptosis in human G361 cells assessed as decrease in Mcl-1 at 300 nM after 24 hrs by immunoblotting analysis. The class given is functional, cell-based. The essentials:
as §1

As usually defined, the IC50 is the concentration at which inhibition is half-maximal.

The source made the active and inactive calls. No cut-off for these calls is given here.

Sequence of Cyclin-dependent kinase 9 (Homo sapiens) (P50750 whole entry): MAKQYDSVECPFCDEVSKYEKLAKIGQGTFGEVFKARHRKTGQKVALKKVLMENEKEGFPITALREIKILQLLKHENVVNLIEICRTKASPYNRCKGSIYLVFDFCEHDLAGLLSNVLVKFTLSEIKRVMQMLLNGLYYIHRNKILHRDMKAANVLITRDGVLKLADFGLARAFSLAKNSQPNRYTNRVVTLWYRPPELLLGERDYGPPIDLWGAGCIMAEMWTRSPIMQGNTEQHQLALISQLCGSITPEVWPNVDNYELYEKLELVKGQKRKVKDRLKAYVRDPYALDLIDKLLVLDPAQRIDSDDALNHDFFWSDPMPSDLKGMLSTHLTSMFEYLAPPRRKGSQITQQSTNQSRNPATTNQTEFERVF

Regarding `Nc1ccccc1-c1ccc(CNc2nc(NC3CCC(N)CC3)nc3c2ncn3C2CCCC2)cn1` (centres undefined), the IC50 is 117 nM in the assay on MCF7; 635 nM in the assay with HCT-116; 10 nM in assay [1]; 730 nM in the assay on G-361 [2]; 200 nM in the assay on K562; 398 nM in the assay on HOS. Also, the IC50 with HeLa was 535 nM.
As for `NC1CCC(Nc2nc(NCc3ccc(-c4ccco4)cc3)c3ncn(C4CCCC4)c3n2)CC1` (centres undefined), the IC50 in the assay on MCF7 is 85 nM; in the assay on HCT-116 it was 129 nM; in [1], 11.4 nM; with G-361 [2], 164 nM; in the assay with K562, 96 nM; with HOS it was 102 nM. Moreover, in the assay with HeLa, the IC50 was 71 nM.
For `NC1CCC(Nc2nc(NCc3ccc(-c4ccsc4)cc3)c3ncn(C4CCCC4)c3n2)CC1` (centres undefined), the IC50 was 145 nM in the assay on MCF7; 315 nM in the assay with HCT-116; 14 nM in [1]; 570 nM in the assay with G-361 [2]; 150 nM in the assay on K562; 120 nM with HOS. For the same molecule, the IC50 with HeLa is 220 nM.
On to `NC1CCC(Nc2nc(NCc3ccc(-c4cccc(F)c4)nc3)c3ncn(C4CCCC4)c3n2)CC1` (centres undefined), for which the IC50 is 33 nM with MCF7; 74 nM in the assay on HCT-116; 14 nM in assay [1]; 49 nM with G-361 [2]; 61 nM in the assay with K562; 44 nM in the assay with HOS. Moreover, the half-inhibitory concentration (IC50) in the assay on HeLa is 36 nM. Further, the inhibition result on CDK2/CDK4 (Homo sapiens) is “Active”. In assay [3], the “Inhibition of RNA polymerase II Ser2 phosphorylation (qualitative)” value is “Active”. Moreover, the result with G-361 [4], with G-361 [5], in the assay with G-361 [6], in the assay on G-361 [7], in the assay on G-361 [8] and with G-361 [9] was Active. Besides, the result with G-361 [10] and with G-361 [11] was Active.
For the molecule `NC1CCC(Nc2nc(NCc3ccc(-n4cccn4)cc3)c3ncn(C4CCCC4)c3n2)CC1` (centres undefined), the IC50 with MCF7 is 139 nM; in the assay with HCT-116, 320 nM; in assay [1], 12 nM; in the assay with G-361 [2], 220 nM; in the assay with K562, 119 nM; with HOS, 103 nM. Besides, in the assay with HeLa, the IC50 was 170 nM. In addition, the inhibition result at CDK2/CDK4 (Homo sapiens) was “Active”. The “Inhibition of RNA polymerase II Ser2 phosphorylation (qualitative)” value in assay [3] is “Active”. Further, the outcome with G-361 [4], with G-361 [5], in the assay with G-361 [6], in the assay with G-361 [7], with G-361 [8] and in the assay with G-361 [9] was Active. The outcome in the assay with G-361 [10] and with G-361 [11] was Active.
`NC1CCC(Nc2nc(NCc3ccc(-c4cccs4)cc3)c3ncn(C4CCCC4)c3n2)CC1` (centres undefined): the IC50 with MCF7 is 290 nM; with HCT-116, 592 nM; in assay [1], 20 nM; in the assay with G-361 [2] it was 655 nM; in the assay on K562, 307 nM; in the assay with HOS it was 247 nM. Besides, in the assay on HeLa, the IC50 was 358 nM.
Consider `NC1CCC(Nc2nc(NCc3ccc(-c4ccoc4)cc3)c3ncn(C4CCCC4)c3n2)CC1` (centres undefined), for which the IC50 in the assay with MCF7 is 247 nM; in the assay with HCT-116, 1040 nM; in assay [1], 13 nM; in the assay on G-361 [2], 670 nM; with K562, 287 nM; with HOS, 140 nM. Further, in the assay with HeLa, the IC50 is 140 nM.
For the molecule `CC[C@H](CO)Nc1nc(NCc2ccccc2)c2ncn(C(C)C)c2n1` [SELICICLIB], the values for the IC50 with MCF7 and in the assay with HeLa were 12300 nM and 28600 nM, respectively.
Regarding `NC1CCC(Nc2nc(NCc3ccc(Br)nc3)c3ncn(C4CCCC4)c3n2)CC1` (centres undefined), the IC50 in the assay with MCF7 is 483 nM; in the assay on HCT-116 it was 577 nM; in the assay with G-361 [2], 640 nM; in the assay on K562, 1180 nM; in the assay with HOS it was 935 nM; in the assay on HeLa, 633 nM.
Turning to `NC1CCC(Nc2nc(NCc3ccc(Br)cc3)c3ncn(C4CCCC4)c3n2)CC1` (centres undefined), the IC50 is 850 nM with MCF7; 790 nM in the assay with HCT-116; 1480 nM in the assay on G-361 [2]; 1170 nM with K562; 995 nM with HOS; 1510 nM with HeLa.
For the molecule `NC1CCC(Nc2nc(NCc3ccc(-c4ccccc4)cc3)c3ncn(C4CCCC4)c3n2)CC1` (centres undefined), the IC50 in assay [1] is 26 nM.
Turning to `OC1CCC(Nc2nc(NCc3ccc(-c4ccco4)nc3)c3ncn(C4CCCC4)c3n2)CC1` (centres undefined), the IC50 in the assay with MCF7 was 390 nM; in the assay with HCT-116, 617 nM; in [1], 23 nM; in the assay with G-361 [2], 443 nM; in the assay on K562, 303 nM; with HOS, 180 nM. Besides, in the assay with HeLa, the IC50 is 247 nM.
Consider `NC1CCC(Nc2nc(NCc3ccc(-c4cccc(F)c4)cc3)c3ncn(C4CCCC4)c3n2)CC1` (centres undefined), for which the IC50 in the assay on MCF7 was 293 nM; in the assay on HCT-116, 551 nM; in [1], 33.5 nM; in the assay with G-361 [2] it was 815 nM; in the assay on K562 it was 290 nM; in the assay on HOS, 211 nM. In the assay with HeLa, the IC50 was 445 nM.
As for `COc1ccccc1-c1ccc(CNc2nc(NC3CCC(N)CC3)nc3c2ncn3C2CCCC2)cc1` (centres undefined), the IC50 in the assay with MCF7 was 303 nM; in the assay with HCT-116 it was 430 nM; in assay [1], 33 nM; with G-361 [2] it was 545 nM; with K562, 347 nM; in the assay on HOS, 150 nM. Also, in the assay on HeLa, the IC50 is 333 nM.
Take `NC1CCC(Nc2nc(NCc3ccc(-c4ccsc4)nc3)c3ncn(C4CCCC4)c3n2)CC1` (centres undefined): the IC50 was 100 nM in the assay on MCF7; 145 nM in the assay with HCT-116; 18 nM in assay [1]; 272 nM in the assay on G-361 [2]; 150 nM in the assay on K562; 89 nM with HOS. The IC50 with HeLa was 75 nM. For the same molecule, the result with G-361 [4], in the assay with G-361 [5], with G-361 [6], in the assay on G-361 [7], with G-361 [8] and with G-361 [9] was Active. Further, the outcome with G-361 [10] and in the assay on G-361 [11] was Active.
As to `COc1ccccc1-c1ccc(CNc2nc(NC3CCC(N)CC3)nc3c2ncn3C2CCCC2)cn1` (centres undefined), the IC50 with MCF7 was 82 nM; with HCT-116, 177 nM; in assay [1], 34 nM; in the assay with G-361 [2], 140 nM; with K562, 66 nM; with HOS, 122 nM. In the assay with HeLa, the IC50 is 39 nM.
On to `Nc1ccccc1-c1ccc(CNc2nc(NC3CCC(N)CC3)nc3c2ncn3C2CCCC2)cc1` (centres undefined), for which the IC50 in the assay on MCF7 was 977 nM; in the assay with HCT-116, 930 nM; in assay [1], 20.5 nM; in the assay with G-361 [2], 4120 nM; with K562, 1110 nM; with HOS it was 1880 nM. In the assay on HeLa, the IC50 was 1010 nM.
